Screens from PubChem.
Beta apoptosis: inhibitors of cytokine-induced beta cell apoptosis, primary screen, luminescence; INS-1E cytokine-induced death, ATP luminescence, 48 h; percent of positive-control rescue, neutral wells zero; protection from apoptosis, % (no concentration beside the values); hit rate 0.8% among 300,000; AID 435005, 2010;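 active = Every replicate reaches about 75%, or at least half do and their mean reaches it too, limit read from the data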;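 note: 0% = cytokine-treated negative control wells and 100% = positive control rescue; higher means more ATP so stronger rescue from cytokine killing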
CSC inhib: cancer stem cell viability inhibitors, primary screen, luminescence; cancer stem cell-like cells viability; inhibition, % at 7.5 µM; hit rate 1.1% among 300,000; AID 2717, 2010; in the data active = inhibition above about 75%; tested in HMLE shEcad cells
CHOP inhibitor: inhibitors of CHOP promoter induction, primary screen, cell-based, unfolded protein response, luciferase reporter; hit rate 3.8% among 220,000; AID 2732, 2010; inhibition, % at 10 µM; CHO-K1 CHOP-promoter luciferase, tunicamycin-induced, 15-18 h;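 active = compounds that reduced the stress-induced luciferase reporter signal by more than about 70% of percent inhibition, limit read from the data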;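 note: 0% = tunicamycin plus vehicle and 100% = wells without tunicamycin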
PREPL inh: PREPL enzyme inhibitors, primary screen, biochemical, fluorescence polarization; recombinant PREPL, fluorescence polarization activity-based probe; inhibition, % at 5.96 µM; hit rate 0.68% among 320,000; in the data active = inhibition above about 43%;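 note: 0% = enzyme with DMSO and 100% = wells lacking enzyme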
Target sequence (Q4J6C6 whole entry, looked up): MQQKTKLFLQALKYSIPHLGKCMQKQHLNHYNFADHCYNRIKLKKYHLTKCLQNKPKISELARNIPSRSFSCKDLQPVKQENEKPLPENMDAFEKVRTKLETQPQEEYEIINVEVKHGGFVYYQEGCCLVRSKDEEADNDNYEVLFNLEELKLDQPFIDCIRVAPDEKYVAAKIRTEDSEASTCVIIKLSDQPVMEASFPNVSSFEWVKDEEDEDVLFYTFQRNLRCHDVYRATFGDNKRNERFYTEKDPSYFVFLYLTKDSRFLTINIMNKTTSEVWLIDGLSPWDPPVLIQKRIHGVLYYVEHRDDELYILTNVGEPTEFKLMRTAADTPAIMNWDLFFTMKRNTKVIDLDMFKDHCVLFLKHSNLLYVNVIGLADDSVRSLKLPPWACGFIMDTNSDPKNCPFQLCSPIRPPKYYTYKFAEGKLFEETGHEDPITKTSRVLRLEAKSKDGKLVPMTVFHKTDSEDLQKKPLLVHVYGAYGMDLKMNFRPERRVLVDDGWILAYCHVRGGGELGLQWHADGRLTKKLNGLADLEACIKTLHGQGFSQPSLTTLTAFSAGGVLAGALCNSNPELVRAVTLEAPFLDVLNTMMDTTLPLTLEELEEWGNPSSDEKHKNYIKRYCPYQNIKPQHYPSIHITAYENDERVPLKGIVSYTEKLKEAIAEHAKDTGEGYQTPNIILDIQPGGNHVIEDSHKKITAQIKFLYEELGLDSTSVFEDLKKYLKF
T cruzi repl: inhibitors of intracellular T. cruzi growth, primary screen, luminescence, NIH3T3 host cells; inhibition, % (test concentration not listed); hit rate 1.4% among 300,000; T. cruzi beta-gal in NIH3T3, 90 h;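 active = mean inhibition across valid replicates above about 55%, limit read from the data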;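 note: signal also drops with host cell toxicity which is not excluded here; 0% = plate median of DMSO wells and 100% = zero luminescence signal; higher percent means less beta-gal luminescence so fewer parasites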
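Read-out: Parasite load inhibition, % | Test system: Mouse NIH/3T3 fibroblasts infected with β-gal-expressing T. cruzi Tulahuen C4 | Amount: 5,000 cells/well | Medium: DMEM, 2% fetal bovine serum | Signal: GalScreen β-gal luminescence, detergent lysis, 60 min | Timing: 3 h attach, ≥90 h co-culture | Also added: Tulahuen C4 trypomastigotes, 5000/well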
NR3A LBD binder: binders of NR3A ligand-binding domain, primary screen, biophysical, differential scanning fluorimetry, uHTS | NR3A LBD differential scanning fluorimetry, Tm shift; 0% = protein alone, 100% = glycine-bound protein | Glutamate receptor ionotropic, NMDA 3A (GRIN3A) ligand-binding domain | AID 1259313, 2017 | Tm shift relative to glycine control, % at 25 µM | hit rate 2.5% among 340,000;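 active = melting temperature shift of at least 10% of the positive control shift, at one fixed dose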
Active calls of the source: *. Compounds with a hit are over-represented: about 6.7% of the library has one in this group of screens.

How did O=C(O)c1cccc(NC(=O)c2cn(-c3ccccc3)nc2-c2ccc(F)cc2)c1 do in these assays?
Beta apoptosis: -8; CSC inhib: 7; PREPL inh: 6; T cruzi repl: -3; NR3A LBD binder: 1

How did Fc1ccc(Cn2ccc(-c3cnc(-c4ccccc4)s3)n2)cc1 do in these assays?
Beta apoptosis: -9; CSC inhib: 1; CHOP inhibitor: 80*; PREPL inh: -42; T cruzi repl: 28; NR3A LBD binder: -4

How did COc1ccc2oc(C(=O)Nc3nc(C)cs3)c(C)c2c1 do in these assays?
Beta apoptosis: 10; CSC inhib: 2; PREPL inh: -2; NR3A LBD binder: 20*

Results for Cc1c(C)n(CCCN(C)C)c2ncnc(NC3CCCCC3)c12 ?
Beta apoptosis: -4; CSC inhib: 31; PREPL inh: 6; T cruzi repl: 56*; NR3A LBD binder: -3

What do the screens show for `CCCNC(=O)C1CCN(S(=O)(=O)c2ccc3[nH]c(=O)ccc3c2)CC1`?
Beta apoptosis: 1; CSC inhib: -5; PREPL inh: -10; T cruzi repl: -2; NR3A LBD binder: 17*

Results for CC(=O)c1sc2nc(-c3cccs3)ccc2c1N ?
Beta apoptosis: -5; CSC inhib: 14; CHOP inhibitor: -19; PREPL inh: 0; T cruzi repl: 6; NR3A LBD binder: 22*

How did CSCCC(NC(=O)c1ccco1)C(=O)NC1CCCCCC1 (centres undefined) do in these assays?
Beta apoptosis: 1; CSC inhib: 7; PREPL inh: 3; T cruzi repl: -1; NR3A LBD binder: 3

How did COc1ccc(CCNC(=O)CCCOc2ccc(Cl)cc2)cc1OC do in these assays?
Beta apoptosis: 2; CSC inhib: -3; PREPL inh: -3; T cruzi repl: -3; NR3A LBD binder: 2

What do the screens show for `Cc1cnc(NC(=O)CSc2ncc(-c3ccccc3)n2Cc2ccco2)s1`?
CSC inhib: 8; CHOP inhibitor: 73*; PREPL inh: -7; T cruzi repl: 23; NR3A LBD binder: -3

What do the screens show for `N#Cc1ccccc1NC(=O)CC1CCCCC1`?
Beta apoptosis: -6; CSC inhib: 4; CHOP inhibitor: 8; PREPL inh: 11; T cruzi repl: -15; NR3A LBD binder: -3

How did COc1cccc(C(=O)/C=C/Nc2cccc(O)c2)c1 do in these assays?
Beta apoptosis: -3; CSC inhib: 4; CHOP inhibitor: 24; PREPL inh: 19; T cruzi repl: -11; NR3A LBD binder: 13*

Results for CC(=O)NC(CC(=O)NC(C)c1ccc(Cl)cc1Cl)c1ccccc1 (centres undefined) ?
Beta apoptosis: 3; CSC inhib: 3; CHOP inhibitor: 22; PREPL inh: -11; T cruzi repl: 3; NR3A LBD binder: 0

What do the screens show for `CCOc1ccc(-c2n[nH]c(C)c2Oc2ccccc2OC)c(O)c1`?
Beta apoptosis: -5; CSC inhib: 9; CHOP inhibitor: 19; PREPL inh: 20; T cruzi repl: -13; NR3A LBD binder: -6

How did COc1ccc(COC(=O)c2ccc(Br)c(S(=O)(=O)N3CCOCC3)c2)cc1F do in these assays?
Beta apoptosis: -4; CSC inhib: 16; PREPL inh: 9; T cruzi repl: 11; NR3A LBD binder: -3

Results for CCOc1ccccc1OC(=O)CN1C(=O)c2ccccc2C1=O ?
PREPL inh: 3; T cruzi repl: -12; NR3A LBD binder: -1

How did O=C(CSc1nc2nc(-c3cccs3)cc(C(F)(F)F)c2c(=O)[nH]1)Nc1c(F)c(F)c(F)c(F)c1F do in these assays?
Beta apoptosis: 14; CSC inhib: 88*; CHOP inhibitor: 30; PREPL inh: -6; T cruzi repl: -8; NR3A LBD binder: 22*

What do the screens show for `CNC(=O)/C(=C\c1ccc2c(c1)OCO2)NC(=O)c1ccc(Br)cc1`?
Beta apoptosis: 2; CSC inhib: 0; CHOP inhibitor: -36; PREPL inh: 9; T cruzi repl: 18; NR3A LBD binder: 0

Results for Cc1onc(-c2c(F)cccc2Cl)c1C(O)c1ccc(F)cc1 (centres undefined) ?
Beta apoptosis: -6; CSC inhib: -13; CHOP inhibitor: 7; PREPL inh: -2; T cruzi repl: -14; NR3A LBD binder: 11*

How did Cc1ccc(S(=O)(=O)N2CCOCC2)cc1C(=O)Nc1nc(-c2ccccn2)cs1 do in these assays?
Beta apoptosis: 76*; CSC inhib: 27; PREPL inh: 13; NR3A LBD binder: 1

How did Nc1c(C(=O)c2ccc(Cl)cc2)sc2nsc(SCCN3CCOCC3)c12 do in these assays?
Beta apoptosis: -5; CSC inhib: 26; CHOP inhibitor: 44; PREPL inh: 10; T cruzi repl: 27; NR3A LBD binder: -1

What do the screens show for `Cc1cccc(OC(C)C(=O)Nc2ccc3c(c2)OCCO3)c1` (centres undefined)?
NR3A LBD binder: -9

Results for CC(C)NC1=C(Cl)C(=O)c2ccccc2C1=O ?
Beta apoptosis: 69; CSC inhib: 31; CHOP inhibitor: 19; PREPL inh: 16; T cruzi repl: -12; NR3A LBD binder: -5

What do the screens show for `CCOC(=O)c1c(NC(=O)Nc2ccc(Cl)cc2)sc(C)c1C`?
Beta apoptosis: -13; CSC inhib: -11; CHOP inhibitor: 29; PREPL inh: -3; T cruzi repl: -1; NR3A LBD binder: 1

Results for COc1ccc(Nc2ccc(Nc3ccc(OC)cc3)nn2)cc1 ?
Beta apoptosis: 4; CSC inhib: -13; CHOP inhibitor: 14; PREPL inh: 8; T cruzi repl: 2; NR3A LBD binder: 27*

Results for Cc1cc2oc(=O)cc(CN3CCN(S(=O)(=O)/C=C/c4ccccc4)CC3)c2cc1C ?
Beta apoptosis: 16; CSC inhib: 8; CHOP inhibitor: 50; PREPL inh: -67; T cruzi repl: 66*; NR3A LBD binder: -3
